The source made the active and inactive calls. The calls are words filed in the database; no cut-off is given here.
Tests used:
SMMC-7721 [1] = assay: Down regulation of TSPAN8 mRNA expression in human SMMC7721 cells at 8 uM by RT-qPCR analysis; assay type: functional, cell-based
Outline: (§1)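 Cells exposed to 8 μM; target mRNA quantified by RT-qPCR normalized to actin; means ± SD, n = 3.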

SMMC-7721 [2] = assay: Induction of apoptosis in human SMMC7721 cells assessed as early apoptotic cells at 5 uM after 48 hrs by Annexin-V-FITC/propidium iodide staining based flow cytometric method (reference value: 2.27%); assay type: functional
SMMC-7721 [3] = assay: Induction of apoptosis in human SMMC7721 cells assessed as late apoptotic cells at 2.5 uM after 48 hrs by Annexin-V-FITC/propidium iodide staining based flow cytometric method (reference value: 1.17%); assay type: functional
SMMC-7721 [4] = assay: Down regulation of NNMT mRNA expression in human SMMC7721 cells at 8 uM by RT-qPCR analysis; assay type: functional, cell-based; outline: as §1
SMMC-7721 [5] = assay: Induction of apoptosis in human SMMC7721 cells assessed as late apoptotic cells at 5 uM after 48 hrs by Annexin-V-FITC/propidium iodide staining based flow cytometric method (reference value: 1.17%); assay type: functional
SMMC-7721 [6] = assay: Down regulation of COX1 mRNA expression in human SMMC7721 cells at 8 uM by RT-qPCR analysis; assay type: functional, cell-based; outline: as §1
SMMC-7721 [7] = assay: Induction of apoptosis in human SMMC7721 cells assessed as necrotic cells at 10 uM after 48 hrs by Annexin-V-FITC/propidium iodide staining based flow cytometric method (reference value: 0.82%); assay type: functional
SMMC-7721 [8] = assay: Induction of apoptosis in human SMMC7721 cells assessed as live cells at 10 uM after 48 hrs by Annexin-V-FITC/propidium iodide staining based flow cytometric method (reference value: 95.75%); assay type: functional
SMMC-7721 [9] = assay: Antimetastatic activity against human SMMC7721 cells assessed as reduction in cell invasion at 1 uM after 48 hrs using crystal violet staining by matrigel based fluorescence microscopic analysis relative to control; assay type: functional
Outline: (§2)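 Transwell invasion: filter (8 μm pore) coated with matrigel for 2 h at 37 °C; 2 × 10^4 cells seeded in serum-free RPMI on upper surface with test agent 48 h; 10% FBS medium in lower chamber. Non-invaded cells swabbed off; invaded cells crystal violet stained, counted in five random fields by fluorescence microscopy. Paclitaxel 100 nM positive control; means ± SD, n = 3.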

SMMC-7721 [10] = assay: Cell cycle arrest in human SMMC7721 cells assessed as increase in G1 population at 2.5 to 5 uM after 48 hrs by propidium iodide staining based flow cytometric method; assay type: functional
Outline: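 Cells exposed 48 h to 2.5 or 5 μM, PBS-washed, fixed in 70% ethanol at 4 °C overnight, centrifuged, RNase treated 37 °C 30 min, then PI stained 30 min in dark; G1/S/G2 distribution by flow cytometry; means ± SD, n = 3.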

SMMC-7721 [11] = assay: Induction of apoptosis in human SMMC7721 cells assessed as necrotic cells at 5 uM after 48 hrs by Annexin-V-FITC/propidium iodide staining based flow cytometric method (reference value: 0.82%); assay type: functional
SMMC-7721 [12] = assay: Induction of apoptosis in human SMMC7721 cells assessed as early apoptotic cells at 10 uM after 48 hrs by Annexin-V-FITC/propidium iodide staining based flow cytometric method (reference value: 2.27%); assay type: functional
SMMC-7721 [13] = assay: Antimetastatic activity against human SMMC7721 cells assessed as reduction in cell invasion at 2 uM after 48 hrs using crystal violet staining by matrigel based fluorescence microscopic analysis relative to control; assay type: functional; outline: as §2
SMMC-7721 [14] = assay: Down regulation of MAGP2 mRNA expression in human SMMC7721 cells at 8 uM by RT-qPCR analysis; assay type: functional, cell-based; outline: as §1
SMMC-7721 [15] = assay: Antimetastatic activity against human SMMC7721 cells assessed as reduction in cell invasion at 0.5 uM after 48 hrs using crystal violet staining by matrigel based fluorescence microscopic analysis relative to control; assay type: functional; outline: as §2
SMMC-7721 [16] = assay: Induction of apoptosis in human SMMC7721 cells assessed as late apoptotic cells at 10 uM after 48 hrs by Annexin-V-FITC/propidium iodide staining based flow cytometric method (reference value: 1.17%); assay type: functional
SMMC-7721 [17] = assay: Induction of apoptosis in human SMMC7721 cells assessed as necrotic cells at 2.5 uM after 48 hrs by Annexin-V-FITC/propidium iodide staining based flow cytometric method (reference value: 0.82%); assay type: functional
SMMC-7721 [18] = assay: Antimetastatic activity against human SMMC7721 cells assessed as reduction in cell migration at 0.5 to 2 uM after 48 hrs by crystal violet staining based fluorescence microscopic analysis; assay type: functional
Outline: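 Migration through uncoated Transwell filter (8 μm pore): 2 × 10^4 cells in serum-free RPMI on upper side, treated 0.5, 1 or 2 μM for 48 h; lower chamber 10% FBS medium. Upper-surface cells removed by swab; underside cells crystal violet stained and scored in five random fields under fluorescence microscope. Paclitaxel 100 nM positive control; n = 3.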

SMMC-7721 [19] = assay: Upregulation of DLD mRNA expression in human SMMC7721 cells at 8 uM by RT-qPCR analysis; assay type: functional, cell-based; outline: as §1
SMMC-7721 [20] = assay: Down regulation of CEACAM7 mRNA expression in human SMMC7721 cells at 8 uM by RT-qPCR analysis; assay type: functional, cell-based; outline: as §1
SMMC-7721 [21] = assay: Induction of apoptosis in human SMMC7721 cells assessed as live cells at 5 uM after 48 hrs by Annexin-V-FITC/propidium iodide staining based flow cytometric method (reference value: 95.75%); assay type: functional
SMMC-7721 [22] = assay: Cytotoxicity against human SMMC7721 cells assessed as reduction in cell viability after 48 hrs by MTT assay; assay type: functional, cell-based; conditions: SMMC-7721, 48 h
Outline: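 MTT viability: 5 × 10^4 cells/well seeded, cultured overnight, treated with graded concentrations 48 h; MTT (5 mg/mL stock) added 4 h, formazan dissolved in DMSO, absorbance read at 490 nm.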

SMMC-7721 [23] = assay: Down regulation of COX2 mRNA expression in human SMMC7721 cells at 8 uM by RT-qPCR analysis; assay type: functional, cell-based; outline: as §1
SMMC-7721 [24] = assay: Induction of apoptosis in human SMMC7721 cells after 48 hrs by Annexin-V-FITC/propidium iodide staining based flow cytometric method; assay type: functional, cell-based
SMMC-7721 [25] = assay: Induction of apoptosis in human SMMC7721 cells assessed as early apoptotic cells at 2.5 uM after 48 hrs by Annexin-V-FITC/propidium iodide staining based flow cytometric method (reference value: 2.27%); assay type: functional
SMMC-7721 [26] = assay: Induction of apoptosis in human SMMC7721 cells assessed as live cells at 2.5 uM after 48 hrs by Annexin-V-FITC/propidium iodide staining based flow cytometric method (reference value: 95.75%); assay type: functional

With O=C1C=CC(=C(c2ccc(O)cc2)c2c(-c3ccc(O)cc3)ccc(CO)c2C#Cc2ccc(OCc3ccc(-c4ccc(O)cc4)c(C(=C4C=CC(=O)C=C4)c4ccc(O)cc4)c3C#Cc3ccc(O)cc3)cc2)C=C1 the Activity (SMMC-7721 [1]) was “Active”, the Activity (SMMC-7721 [2]) was 7.57% and the Activity (SMMC-7721 [3]) was 11.13%. For the same compound, the Activity (SMMC-7721 [4]) was “Active”, the Activity (SMMC-7721 [5]) was 32.3% and the Activity (SMMC-7721 [6]) was “Active”. For the same compound, the Activity (SMMC-7721 [7]) was 1.15%, the Activity (SMMC-7721 [8]) was 47.83% and the “fold change (FC)” value (SMMC-7721 [9]) was 0.42. For the same compound, the Activity (SMMC-7721 [10]) was “Active”, the Activity (SMMC-7721 [11]) was 1.54% and the Activity (SMMC-7721 [12]) was 21.22%. The “fold change (FC)” value (SMMC-7721 [13]) was 0.39, the Activity (SMMC-7721 [14]) was “Active” and the “fold change (FC)” value (SMMC-7721 [15]) was 0.53. The Activity (SMMC-7721 [16]) was 29.8%, the Activity (SMMC-7721 [17]) was 0.89% and the Activity (SMMC-7721 [18]) was “Active”. For the same compound, the Activity (SMMC-7721 [19]) was “Active”, the Activity (SMMC-7721 [20]) was “Active” and the Activity (SMMC-7721 [21]) was 58.59%. For the same compound, the IC50 (SMMC-7721 [22]) was 9 µM, the Activity (SMMC-7721 [23]) was “Active” and the Activity (SMMC-7721 [24]) was “Dose-dependent effect”. For the same compound, the Activity (SMMC-7721 [25]) was 5.4% and the Activity (SMMC-7721 [26]) was 82.58%.

From ChEMBL document CHEMBL4138183, “Diselaginellin B, an Unusual Dimeric Molecule from Selaginella pulvinata, Inhibited Metastasis and Induced Apoptosis of SMMC-7721 Human Hepatocellular Carcinoma Cells” (J Nat Prod, 2017)
